Experimental data published in ChEMBL document CHEMBL1255300, “Pharmacodynamics of the antibacterial effect and emergence of resistance to tomopenem, formerly RO4908463/CS-023, in an in vitro pharmacokinetic model of Staphylococcus aureus infection” (Antimicrob Agents Chemother, 2008).
Values after ≈ are worked out from the molar mass of the structure shown. Active and inactive are the calls of the source. The rule behind the calls is not given here.

Assays:
Staphylococcus aureus [1] = assay: AUBKC (0 to 48 hrs) in methicillin-resistant Staphylococcus aureus 33922 infected in in vitro pharmacokinetic model at 750 mg, iv every 8 hrs using 10^6 CFU/ml inoculum; format: functional
In short: (§1)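 Single-compartment dilutional in vitro PK model at 37°C in 10% Mueller-Hinton broth, stirred, flow 132 ml/h. […] Inoculum 10^6 CFU/ml added 45 min before dosing, or 10^8 CFU/ml run overnight. Viable counts with β-lactamase neutralisation. AUBKC by log-linear trapezoidal rule, at least triplicate.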

Staphylococcus aureus [2] = assay: Antibacterial activity against methicillin-sensitive Staphylococcus aureus 5956 infected in in vitro pharmacokinetic model assessed as reduction in viable count at 1500 mg, iv every 8 hrs measured after 12 hrs using 10^6 CFU/ml inoculum; format: functional
Staphylococcus aureus [3] = assay: Antibacterial activity against methicillin-resistant Staphylococcus aureus 33827 infected in in vitro pharmacokinetic model assessed as reduction in viable count at 1500 mg, iv every 8 hrs measured after 48 hrs using 10^6 CFU/ml inoculum; format: functional
In short: (§2)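 Single-compartment dilutional in vitro PK model, 10% Mueller-Hinton broth, 37°C, stirred, dilution 132 ml/h. […] Inoculum 10^6 CFU/ml (added 45 min pre-dose) or 10^8 CFU/ml (run overnight). Viable counts by spiral plating, beta-lactamase neutralization, detection limit 10^2 CFU/ml. At least triplicate.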

Staphylococcus aureus [4] = assay: T>MIC for static effect in methicillin-sensitive Staphylococcus aureus 5956 in in vitro pharmacokinetic model after 24 hrs using 10^6 CFU/ml inoculum; format: functional
Staphylococcus aureus [5] = assay: AUBKC (0 to 24 hrs) in methicillin-resistant Staphylococcus aureus 33827 infected in in vitro pharmacokinetic model at 1500 mg, iv every 8 hrs using 10^8 CFU/ml inoculum; format: functional; in short: as §1
Staphylococcus aureus [6] = assay: T>MIC for 4-log drop in count in methicillin-resistant Staphylococcus aureus 33820 in in vitro pharmacokinetic model after 24 hrs using 10^6 CFU/ml inoculum; format: functional
Staphylococcus aureus [7] = assay: T>MIC in methicillin-resistant Staphylococcus aureus 33815 infected in vitro pharmacokinetic model at 1500 mg, iv every 8 hrs; format: functional
Staphylococcus aureus [8] = assay: Antibacterial activity against methicillin-resistant Staphylococcus aureus 33921 infected in in vitro pharmacokinetic model assessed as reduction in viable count at 750 mg, iv every 8 hrs measured after 36 hrs using 10^6 CFU/ml inoculum; format: functional
Staphylococcus aureus [9] = assay: Antibacterial activity against methicillin-resistant Staphylococcus aureus 33922 infected in in vitro pharmacokinetic model assessed as reduction in viable count at 1500 mg, iv every 8 hrs measured after 24 hrs using 10^6 CFU/ml inoculum; format: functional
Staphylococcus aureus [10] = assay: Antibacterial activity against methicillin-resistant Staphylococcus aureus 33827 infected in in vitro pharmacokinetic model assessed as time required to 99.9% killing at 750 mg, iv every 8 hrs using 10^6 CFU/ml inoculum; format: functional; in short: as §2
Staphylococcus aureus [11] = assay: Antibacterial activity against methicillin-resistant Staphylococcus aureus 33815 infected in in vitro pharmacokinetic model assessed as reduction in viable count at 750 mg, iv every 8 hrs measured after 12 hrs using 10^6 CFU/ml inoculum; format: functional
In short: (§3)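 Single-compartment dilutional in vitro PK model, 37°C, stirred, in 10% Mueller-Hinton broth. […] Inoculum 10^6 CFU/ml from a 24-h plate culture was added 45 min before dosing. Viable counts by spiral plating on nutrient agar with β-lactamase neutralization. Log change was taken from time 0; detection limit 10^2 CFU/ml; at least triplicate.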

Staphylococcus aureus [12] = assay: Antibacterial activity against methicillin-resistant Staphylococcus aureus 33820 infected in in vitro pharmacokinetic model assessed as time required to 99% killing at 750 mg, iv every 8 hrs using 10^6 CFU/ml inoculum; format: functional
Staphylococcus aureus [13] = assay: Antibacterial activity against methicillin-resistant Staphylococcus aureus 33829 infected in in vitro pharmacokinetic model assessed as time required to 99.9% killing at 750 mg, iv every 8 hrs using 10^6 CFU/ml inoculum; format: functional; in short: as §2
Staphylococcus aureus [14] = assay: Antibacterial activity against methicillin-resistant Staphylococcus aureus 33921 assessed as viable count at 4 times of MIC after 48 hrs using 10^6 CFU/ml inoculum; format: functional, organism-based
Staphylococcus aureus [15] = assay: Antibacterial activity against methicillin-resistant Staphylococcus aureus 33820 in in vitro pharmacokinetic model assessed as viable count at 2 times of MIC; format: functional
In short: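 Population analysis before drug exposure (time 0). Model samples were plated on nutrient agar without drug and with tomopenem at 2×, 4× and 6× MIC (10% MHB MIC), and growth was recorded as log CFU/ml. Detection limit 2 log10.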

Staphylococcus aureus [16] = assay: Antibacterial activity against methicillin-resistant Staphylococcus aureus 33827 infected in in vitro pharmacokinetic model assessed as reduction in viable count at 1500 mg, iv every 8 hrs measured after 12 hrs using 10^8 CFU/ml inoculum; format: functional; in short: as §2
Staphylococcus aureus [17] = assay: T>MIC for 2-log drop in count in methicillin-resistant Staphylococcus aureus 33922 in in vitro pharmacokinetic model after 24 hrs using 10^8 CFU/ml inoculum; format: functional
Staphylococcus aureus [18] = assay: T>MIC for 4-log drop in count in methicillin-resistant Staphylococcus aureus 33815 in in vitro pharmacokinetic model after 24 hrs using 10^6 CFU/ml inoculum; format: functional
Staphylococcus aureus [19] = assay: Antibacterial activity against methicillin-resistant Staphylococcus aureus 33820 infected in in vitro pharmacokinetic model assessed as reduction in viable count at 1500 mg, iv every 8 hrs measured after 48 hrs using 10^6 CFU/ml inoculum; format: functional; in short: as §3
Staphylococcus aureus [20] = assay: Antibacterial activity against methicillin-resistant Staphylococcus aureus 33815 infected in in vitro pharmacokinetic model assessed as time required to 99.9% killing at 1500 mg, iv every 8 hrs using 10^8 CFU/ml inoculum; format: functional
In short: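 T99 and T99.9 were taken as the times for the count to fall 99% or 99.9% from time 0, using serial viable counts over 48 h. Inoculum was 10^8 CFU/ml, grown overnight in the model before dosing.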

Staphylococcus aureus [21] = assay: AUBKC (0 to 48 hrs) in methicillin-resistant Staphylococcus aureus 33921 infected in in vitro pharmacokinetic model at 750 mg, iv every 8 hrs using 10^6 CFU/ml inoculum; format: functional; in short: as §1
Staphylococcus aureus [22] = assay: Antibacterial activity against methicillin-resistant Staphylococcus aureus 33815 by 10% MH broth method; format: functional
In short: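 Broth dilution MIC per CLSI but in 10% Mueller-Hinton broth, using nondoubling dilutions.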

Staphylococcus aureus [23] = assay: Antibacterial activity against methicillin-resistant Staphylococcus aureus 33921 infected in in vitro pharmacokinetic model assessed as time required to 99.9% killing at 750 mg, iv every 8 hrs using 10^6 CFU/ml inoculum; format: functional
Staphylococcus aureus [24] = assay: AUBKC (0 to 24 hrs) in methicillin-sensitive Staphylococcus aureus 5956 infected in in vitro pharmacokinetic model at 1500 mg, iv every 8 hrs using 10^6 CFU/ml inoculum; format: functional
Staphylococcus aureus [25] = assay: Antibacterial activity against methicillin-resistant Staphylococcus aureus 33815 infected in in vitro pharmacokinetic model assessed as reduction in viable count at 1500 mg, iv every 8 hrs measured after 12 hrs using 10^8 CFU/ml inoculum; format: functional
In short: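 PK model at 37°C in 10% MHB. […] A 0.5 McFarland suspension (1 ml) was added and the model run overnight to reach 10^8 CFU/ml before dosing. Counts were spiral-plated on nutrient agar with β-lactamase. Change in log CFU/ml was measured from time 0; at least triplicate.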

C[C@@H](O)[C@H]1C(=O)N2C(C(=O)O)=C(S[C@H]3C[C@@H](C(=O)N4CC[C@H](NC(=O)CNC(=N)N)C4)N(C)C3)[C@H](C)[C@H]12 [TOMOPENEM]
AUBC (Staphylococcus aureus [1]): 27.7 log10CFU/ml.hr
log10CFU/ml (Staphylococcus aureus [2]): 4.4
log10CFU/ml (Staphylococcus aureus [3]): 3.6
fT>MIC (Staphylococcus aureus [4]): 6%
AUBC (Staphylococcus aureus [5]): 84.4 log10CFU/ml.hr
fT>MIC (Staphylococcus aureus [6]): 36.2%
fT>MIC (Staphylococcus aureus [7]): 98%
log10CFU/ml (Staphylococcus aureus [8]): 3.9
log10CFU/ml (Staphylococcus aureus [9]): 4.2
Time (Staphylococcus aureus [10]): 7 h
log10CFU/ml (Staphylococcus aureus [11]): 4.2
Time (Staphylococcus aureus [12]): 7 h
Time (Staphylococcus aureus [13]): 12 h
Activity (Staphylococcus aureus [14]): Active
log10CFU/ml (Staphylococcus aureus [15]): 2.3
log10CFU/ml (Staphylococcus aureus [16]): 3.4
fT>MIC (Staphylococcus aureus [17]): 4.7%
fT>MIC (Staphylococcus aureus [18]): 29.6%
log10CFU/ml (Staphylococcus aureus [19]): 4.2
Time (Staphylococcus aureus [20]): 24 h
AUBC (Staphylococcus aureus [21]): 41 log10CFU/ml.hr
MIC (Staphylococcus aureus [22]): 6 µg/mL (≈ 11.2 µM)
Time (Staphylococcus aureus [23]): 12 h
AUBC (Staphylococcus aureus [24]): 22.7 log10CFU/ml.hr
log10CFU/ml (Staphylococcus aureus [25]): 1.5
